Screening results from PubChem.
Apaf1 activ = human Apaf-1 activation. hit rate 0.31% among 330,000. O14727. activity change, negative = activation, % at 20 µM. Apaf-1 apoptosome caspase-3 activation, DEVD-Rh110 fluorescence; stronger effect = lower value. AID 489031;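 active = activity change at or below -40% at 20 µM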
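Schedule: 30 min preincubation, 50 min reaction, room temperature / System: biochemical Apaf-1 apoptosome reconstitution / Medium: 20 mM HEPES pH 7.5 with CHAPS, BSA / Evaluation: Caspase-3 cleavage activity downstream of Apaf-1 activation / Detection: Caspase-3-released Rh110 fluorescence, 540 nm emission, 480 nm excitation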
Rh110 interf act = interferes with Rh110 fluorescence, flagging false Apaf-1 activators | shares compounds with Apaf1 activ | Rh110 fluorescence interference, quenched caspase reaction, Ex480/Em540 | fluorescence interference (activity change), % at 20 µM, hits read low | 980 tested, under 10 active | AID 504616;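 active = mean activity change at or below -40% when tested at 20 µM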
Apaf-1 act conf = Apaf-1 (human) activation, single-dose confirmed | shares compounds with Apaf1 activ | reconstituted apoptosome caspase-3 activity, DEVD-Rh110 fluorescence; stronger effect = lower value | activity change, negative = activation, % at 20 µM | hit rate 5% among 980 | AID 504617;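 active = mean activity change at or below -40%, meaning activation of 40% or more, at 20 µM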
Fluor interf act = Apaf-1 activator counter-screen fluorescence artifact. fluorescence interference counterscreen, Apaf-1 activator assay. AID 588592. EC50, µM. 55 tested, under 10 active. shares compounds with Apaf1 activ; call rule not given here
Active calls of the source: *; . = no result shown. A selection follows.

SMILES	Apaf1 activ	Rh110 interf act	Apaf-1 act conf	others
NC(=O)C1(N2CCCCC2)CCN(C(=S)Nc2cccc(Cl)c2)CC1	-43*	1	14
COC(=O)CCC(=O)OC1(C)C(=O)C=C2C=C(C3CC3)N(CC(C)C)C=C2C1=O (centres undefined)	53	.	.
Cc1[nH]n(-c2ccccc2)c(=O)c1C(c1cccc([N+](=O)[O-])c1O)c1c(C)[nH]n(-c2ccccc2)c1=O	88	.	.
O=C(Cc1ccccc1)NC1(O)C(=O)c2ccccc2C1=O	85	.	.
O=C(/C=C/c1ccc(-c2ccccc2[N+](=O)[O-])o1)c1ccco1	43	.	.
Cc1c(C)n(CCC(=O)O)c2ccccc12	-70*	-3	10
Cc1cc(C)cc(NC(=O)C2CCN(S(C)(=O)=O)CC2)c1	-67*	1	0
CC(C)Oc1ccc(C(=O)NC2(C(F)(F)F)NC(=O)N(CCCc3ccccc3)C2=O)cc1 (centres undefined)	-45*	6	17
COc1cccc2c3c(c(=O)[nH]c12)CCC(C)(C)O3	-63*	-9	10
CN(C)S(=O)(=O)c1cccc(NC(=O)COC(=O)/C=C/c2ccco2)c1	95	.	.
Cc1ccc2c(c1)c1ccc3c(c1n2C)C(=O)C=CC3=O	57	.	.
CCC(CO)Oc1cc(NCc2ccc(C)cc2)c2ncn(C(C)C)c2c1 (centres undefined)	41	.	.
COc1ccc(CCNC(=O)CSc2nnc(-c3ccco3)c(-c3ccco3)n2)cc1OC	43	.	.
Oc1cccc(/C=N/Nc2cc(N3CCCC3)nc(N3CCCC3)n2)c1	97	.	.
COc1ccc2c(c1)Cc1sc(NC(=O)c3cccnc3)nc1-2	89	.	.
O=C(O)CCN1C(=O)/C(=C\c2ccc(OCc3ccccc3)c(OCc3ccccc3)c2)SC1=S	-56*	10	-79*	Fluor interf act=>100
CCOc1cc(/C=C2\C(=O)N(c3ccc(C(N)=O)cc3)N=C2C)ccc1OC(=O)c1cccs1	93	.	.
COc1cc(/C=N/N=C2/C(=O)Nc3ccccc32)ccc1O	-445*	8	19
CCC(C(=O)NCc1ccco1)n1nc(C)c2c(C)n(-c3ccccc3)nc2c1=O (centres undefined)	-86*	2	13
CC(C)CC(=O)NC(NC(=S)Nc1sc2c(c1C#N)CCCC2)C(Cl)(Cl)Cl (centres undefined)	-215*	5	34
C#CCOCCOCCOCCNc1nc(N2CCN(C(=O)[C@H](CCCCN)n3cc([C@@H](N)[C@H](C)CC)nn3)CC2)nc(N2CCN(C(=O)[C@H](CCCCN)n3cc([C@@H](N)CC(N)=O)nn3)CC2)n1	44	.	.
COc1ccc(-c2cc(C(=O)N3CCN(C(c4ccccc4)c4ccccc4)CC3)no2)cc1OC	-159*	-6	10
Cc1ccc(-c2nn3c(C)nnc3c3ccccc23)cc1S(=O)(=O)NCc1ccco1	44	.	.
COc1cc(/C=C2\SC(=O)N(c3cccc(Cl)c3)C2=O)cc([N+](=O)[O-])c1O	-142*	3	-132*	Fluor interf act=>100
CCN1CCN(Cc2ccc(NC(=O)c3cc(NC(=O)C4=NN(c5ccccc5)C(=O)C4)cc(OC)c3)cc2C(F)(F)F)CC1	51	.	.
SMILES	Apaf1 activ	Rh110 interf act	Apaf-1 act conf	others
O=C(c1ccc([N+](=O)[O-])o1)N(Cc1nnc(-c2ccccc2Cl)o1)C1CC1	51	.	.
N#Cc1ccc(C23CC4(C2)[C@H](CN(Cc2ccc(-c5ccccc5)cc2)[C@@H]4c2ccccc2)C3c2ccc(C(F)(F)F)cc2)cc1 (some centres undefined)	45	.	.
O=C1C(=O)N(c2nccs2)C(c2ccccc2F)/C1=C(\O)c1ccc2c(c1)OCCO2 (centres undefined)	-40*	13	20
O=C(CSc1nnc(-c2ccc(F)cc2)n1CC1CCCO1)NCc1ccco1 (centres undefined)	54	.	.
Cc1ccc2c(c1)C(O)(C1COC(C)(C)CC1=O)C(=O)N2C (centres undefined)	-573*	-4	8
C/C(=C\C(=O)c1ccc(Br)cc1)NCc1ccccc1	-235*	9	21
O=C1C(NS(=O)(=O)c2cccs2)=C(N2CCN(Cc3ccccc3)CC2)C(=O)c2ccccc21	51	.	.
O=C(NNc1cc(N2CCCC2)nc(N2CCCC2)n1)c1ccc([N+](=O)[O-])cc1	98	.	.
Cc1[nH][nH]c(=O)c1C(c1ccc(-c2cccc(Cl)c2)o1)c1c(C)[nH][nH]c1=O	87	.	.
NC(=O)c1ccc(N=C2C(=O)Nc3ccc([N+](=O)[O-])cc32)cc1	56	.	.
O=C(NNc1ccccc1C(F)(F)F)c1cccs1	-107*	4	8
CN1CCc2c(sc(NC(=O)c3ccc(C(=O)c4ccccc4)cc3)c2C(N)=O)C1	44	.	.
COc1ccc(-n2c(NC(=O)c3ccco3)c(C#N)c3nc4ccccc4nc32)cc1	96	.	.
CCN1CCN(C2=C(NS(=O)(=O)c3ccc(C)cc3)C(=O)c3ccccc3C2=O)CC1	77	.	.
Cc1c(C(=O)c2ccc(F)cc2F)c2ccccn2c1CCC#N	63	.	.
COc1ccc(N=C2C(=Nc3ccc(OC)cc3)N(c3ccc(OC)cc3)C(=S)N2c2ccccc2)cc1	75	.	.
CC(=O)N1CCN(c2ccc(NCc3ccc(-c4cccc(Cl)c4)o3)cc2)CC1	43	.	.
Cc1[nH]n(-c2ccccc2)c(=O)c1/C=N/NC(=O)c1cccc([N+](=O)[O-])c1	56	.	.
C#CCOc1ccc(/C=C2/C(=O)N(c3cccc(C(=O)O)c3)N=C2C)cc1OC	43	.	.
Cc1ccc2nc(/C(C#N)=C\c3ccc(N4CCOCC4)o3)[nH]c2c1	44	.	.
O=C(NC1(O)C(=O)c2ccccc2C1=O)c1ccc(C(F)(F)F)cc1	96	.	.
O=C(OCC(=O)N1CCC(c2ccccc2)=N1)c1ccc([N+](=O)[O-])s1	52	.	.
COc1ccccc1N(/N=C1\Sc2ccccc2C1=O)C(C)=O	83	.	.
CC(C)(C)C(=O)NC1=NN(c2c(Cl)cc(Cl)cc2Cl)C(=O)C1	68	.	.
Cc1ccc(S(=O)(=O)Nc2ccc3c(c2)CC(=O)N([C@H](C)CO)C[C@@H](C)[C@H](CN(C)Cc2ccc(-c4ccccc4)cc2)O3)cc1	41	.	.
SMILES	Apaf1 activ	Rh110 interf act	Apaf-1 act conf	others
Cc1cc(C)c2c(=O)c(/C=C3\NC(=S)NC3=O)coc2c1	-99*	10	-63*	Fluor interf act=>100
CCCCCCCCCCCCCCCCn1cc[n+](C)c1	80	.	.
CCCCCCOC(=O)C[N+](C)(C)CCOC1CC2CCC1(C)C2(C)C (centres undefined)	52	.	.
CCOc1cc(C2C(C(C)=O)=C(O)C(=O)N2CCc2c[nH]c3ccccc23)ccc1O (centres undefined)	49	.	.
CC(=O)N(Cc1ccc(F)cc1)C1=C(NCCc2ccccc2)C(=O)c2ccccc2C1=O	78	.	.
COCCn1c(=S)[nH]c2cc(OC)c(OC)cc2c1=O	-93*	2	7
Cc1cc(C)c(S(=O)(=O)/N=C2\C=C(NS(=O)(=O)c3ccccc3)C(=O)c3ccccc32)c(C)c1	64	.	.
CCCCCc1ccc(OCCC[n+]2ccccc2)c(CCCCC)c1	66	.	.
